Results published in ChEMBL document CHEMBL1944540, “Synthesis, molecular docking and biological evaluation of 1,3,4-oxadiazole derivatives as potential immunosuppressive agents” (Bioorg Med Chem, 2012).
pIC50: −log10 of the molar value.

What was measured:
[1] = molecular target: Phosphatidylinositol 4,5-bisphosphate 3-kinase catalytic subunit gamma isoform (Homo sapiens, UniProt P48736); assay: Inhibition of PI3Kgamma after 4 hrs
In short: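 Recombinant PI3Kγ incubated 4 h at room temperature with or without compound at final concentrations of 3, 10, 30 and 50 μM.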

T-cell = assay: Selectivity index, ratio of CC50 for lymph node T cell to IC50 for lymph node T cell; format: functional

Chain of Phosphatidylinositol 4,5-bisphosphate 3-kinase catalytic subunit gamma isoform (P48736 whole entry, canonical isoform): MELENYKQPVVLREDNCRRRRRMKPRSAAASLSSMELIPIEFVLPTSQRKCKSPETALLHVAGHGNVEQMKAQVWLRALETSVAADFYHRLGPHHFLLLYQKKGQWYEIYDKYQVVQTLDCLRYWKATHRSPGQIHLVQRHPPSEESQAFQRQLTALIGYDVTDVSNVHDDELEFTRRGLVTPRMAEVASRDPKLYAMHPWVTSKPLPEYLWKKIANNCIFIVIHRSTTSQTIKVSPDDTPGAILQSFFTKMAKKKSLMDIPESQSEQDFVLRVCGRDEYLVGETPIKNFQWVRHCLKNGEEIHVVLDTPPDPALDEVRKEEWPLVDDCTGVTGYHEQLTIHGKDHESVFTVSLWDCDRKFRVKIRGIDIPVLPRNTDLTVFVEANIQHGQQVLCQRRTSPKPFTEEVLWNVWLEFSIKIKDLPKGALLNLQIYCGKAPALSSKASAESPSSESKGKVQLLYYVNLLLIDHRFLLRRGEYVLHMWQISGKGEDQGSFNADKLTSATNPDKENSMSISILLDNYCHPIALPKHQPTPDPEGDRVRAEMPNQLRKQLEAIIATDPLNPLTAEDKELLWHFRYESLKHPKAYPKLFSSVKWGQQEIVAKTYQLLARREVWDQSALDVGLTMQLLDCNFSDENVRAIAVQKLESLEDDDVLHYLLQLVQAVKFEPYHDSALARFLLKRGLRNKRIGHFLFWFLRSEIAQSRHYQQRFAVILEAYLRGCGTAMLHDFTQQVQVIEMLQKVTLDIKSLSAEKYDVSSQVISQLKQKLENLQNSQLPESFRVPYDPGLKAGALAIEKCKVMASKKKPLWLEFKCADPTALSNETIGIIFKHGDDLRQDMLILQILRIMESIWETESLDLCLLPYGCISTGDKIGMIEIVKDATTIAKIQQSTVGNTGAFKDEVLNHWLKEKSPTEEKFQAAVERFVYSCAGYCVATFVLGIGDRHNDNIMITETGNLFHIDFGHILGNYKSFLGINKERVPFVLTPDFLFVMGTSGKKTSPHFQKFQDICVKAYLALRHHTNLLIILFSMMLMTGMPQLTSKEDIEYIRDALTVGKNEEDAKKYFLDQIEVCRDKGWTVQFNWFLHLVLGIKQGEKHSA

pIC50 [1]	Structure (SMILES)	Ratio CC50/IC50 (T-cell)
5.69	CC(=O)Oc1ccccc1C1OC(c2ccc3c(c2)OCCO3)=NN1C(C)=O (stereo unspecified)	
6.01	CC(=O)Oc1ccc(Cl)cc1C1OC(c2ccc3c(c2)OCCO3)=NN1C(C)=O (stereo unspecified)	
5.88	CC(=O)Oc1ccc(Br)cc1C1OC(c2ccc3c(c2)OCCO3)=NN1C(C)=O (stereo unspecified)	
5.76	CC(=O)Oc1c(Cl)cc(Cl)cc1C1OC(c2ccc3c(c2)OCCO3)=NN1C(C)=O (stereo unspecified)	
5.70	CC(=O)Oc1c(Br)cc(Br)cc1C1OC(c2ccc3c(c2)OCCO3)=NN1C(C)=O (stereo unspecified)	
	C/C=C/C[C@@H](C)[C@@H](O)[C@H]1C(=O)N[C@@H](CC)C(=O)N(C)CC(=O)N(C)[C@@H](CC(C)C)C(=O)N[C@@H](C(C)C)C(=O)N(C)[C@@H](CC(C)C)C(=O)N[C@@H](C)C(=O)N[C@H](C)C(=O)N(C)[C@@H](CC(C)C)C(=O)N(C)[C@@H](CC(C)C)C(=O)N(C)[C@@H](C(C)C)C(=O)N1C [CYCLOSPORINE]	196.86
